Data set [1] has as its system Leishmania amazonensis. The data set is described as follows: Antileishmanial activity against Leishmania amazonensis IFLA/BR/1967/PH8 promastigotes transfected with red fluorescent protein after 72 hrs by MTT assay. It counts as functional. As to conditions: IFLA/BR/1967/PH8, 72 h.
The subject of data set [2] is Leishmania amazonensis. Briefly: Antileishmanial activity against Leishmania amazonensis IFLA/BR/1967/PH8 amastigotes infected in murine macrophages after 72 hrs by fluorometric analysis. It counts as functional. The note with it: IFLA/BR/1967/PH8, 72 h.
A short description of data set [3]: Cytotoxicity against mouse peritoneal macrophages after 72 hrs by MTT assay. It counts as cell-based, Peritoneal macrophage. The note with it: peritoneal macrophages.
Data set [4] can be described thus: Selectivity index, ratio of CC50 for mouse peritoneal macrophages to IC50 for Leishmania amazonensis IFLA/BR/1967/PH8 amastigotes. A digest of the protocol:
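SI = CC50 for mouse peritoneal macrophages / amastigote IC50. […] IC50: WT-infected macrophages treated with 0.78–100.0 µM in sterile water; burden scored by counting amastigotes and infected/uninfected cells in at least 200 macrophages. Three experiments in duplicate.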

Data set [5] in a line: Selectivity index, ratio of CC50 for mouse peritoneal macrophages to IC50 for Leishmania amazonensis IFLA/BR/1967/PH8 amastigotes transfected with red fluorescent protein. A digest of the protocol:
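SI = CC50 for mouse peritoneal macrophages / RFP amastigote IC50. […] IC50: macrophages infected with RFP-expressing PH8 parasites, treated with 0.78–100.0 µM for 72 h; fluorescence read at 540 nm excitation/600 nm emission. Three experiments in duplicate.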

In data set [6] the test system is Leishmania amazonensis. Briefly: Antileishmanial activity against Leishmania amazonensis IFLA/BR/1967/PH8 amastigotes infected in murine macrophages at 0.9 uM incubated for 72 hrs followed by compound washout measured after 72 hrs by microscopic method relative to control. As to conditions: IFLA/BR/1967/PH8, 72 h. It counts as functional. A digest of the protocol:
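Macrophages infected with WT PH8 parasites treated 72 h at 33 °C, 5% CO2; washed twice in PBS, then held in drug-free Warren's medium + 10% serum at 25 °C for 72 h; viable promastigotes counted microscopically versus untreated; three independent experiments in duplicate.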

The nature of data set [7]: Hemolytic activity in human erythrocytes at 9.4 to 150 uM relative to control. It counts as ADME, cell-based, Erythrocyte. As to conditions: read-out: Activity. A digest of the protocol:
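Fresh human red cells suspended in PBS incubated with the compound; 1% saponin as positive control, untreated as negative; three experiments in triplicate.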

For data set [8], the system named is Leishmania amazonensis. Briefly: Induction of ROS accumulation in Leishmania amazonensis IFLA/BR/1967/PH8 promastigotes at 20 uM after 72 hrs by H2DCFDA staining-based fluorometric analysis relative to control. It counts as functional. In outline:
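WT exponential-phase promastigotes treated at 25 °C; adjusted to 2x10^7 cells in PBS, loaded with H2DCFDA 30 min dark at room temperature; fluorescence 485/528 nm versus untreated; three independent experiments.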

Data set [9] has as its system Leishmania amazonensis. Briefly: Induction of ROS accumulation in Leishmania amazonensis IFLA/BR/1967/PH8 promastigotes at 2.5 uM after 72 hrs by H2DCFDA staining-based fluorometric analysis relative to control. It counts as functional. In outline:
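WT (PH8) promastigotes in exponential phase, untreated or exposed to 2.5–20.0 µM at 25 °C. Cells adjusted to 2x10^7 promastigotes in PBS, then loaded with H2DCFDA for 30 min in the dark at room temperature. Fluorescence read at ex 485/em 528 nm. Positive control was miltefosine 22.0 µM. Reported as arbitrary fluorescence units, mean of three independent experiments.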

For data set [10], the system named is Leishmania amazonensis. The data set is described as follows: Induction of apoptosis in Leishmania amazonensis IFLA/BR/1967/PH8 promastigotes assessed as late apoptotic population at 20 uM after 24 hrs by Annexin V-FITC/PI staining based flow cytometric analysis (reference value: 2.62%). It counts as functional. In outline:
(§1)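 Exponential-phase WT promastigotes (1x10^7 cells/mL) cultured 24 h at 25 °C; stained annexin V-FITC plus PI, flow cytometry with 10,000 events gated on parasites; quadrant percentages; three independent experiments.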
(Flow cytometry measures light scatter and fluorescence of single cells or particles in a stream.)

Data set [11] concerns Leishmania amazonensis. The data set is described as follows: Induction of apoptosis in Leishmania amazonensis IFLA/BR/1967/PH8 promastigotes assessed as necrotic population at 20 uM after 24 hrs by Annexin V-FITC/PI staining based flow cytometric analysis (reference value: 0.03%). It counts as functional. A digest of the protocol: as §1
In data set [12] the test system is Leishmania amazonensis. The data set is described as follows: Induction of apoptosis in Leishmania amazonensis IFLA/BR/1967/PH8 promastigotes assessed as late apoptotic population at 5 uM after 24 hrs by Annexin V-FITC/PI staining based flow cytometric analysis (reference value: 2.62%). It counts as functional. A digest of the protocol: as §1
The subject of data set [13] is Leishmania amazonensis. Briefly: Induction of apoptosis in Leishmania amazonensis IFLA/BR/1967/PH8 promastigotes assessed as early apoptotic population at 2.5 uM after 24 hrs by Annexin V-FITC/PI staining based flow cytometric analysis (reference value: 5.29%). It counts as functional.
Data set [14] concerns Leishmania amazonensis. Briefly: Induction of apoptosis in Leishmania amazonensis IFLA/BR/1967/PH8 promastigotes assessed as late apoptotic population at 2.5 uM after 24 hrs by Annexin V-FITC/PI staining based flow cytometric analysis (reference value: 2.62%). It counts as functional.
Data set [15] deals with Leishmania amazonensis. The data set is described as follows: Induction of apoptosis in Leishmania amazonensis IFLA/BR/1967/PH8 promastigotes assessed as necrotic population at 2.5 uM after 24 hrs by Annexin V-FITC/PI staining based flow cytometric analysis (reference value: 0.03%). It counts as functional.

In general, IC50 refers to the concentration at which inhibition is half-maximal. Read a high IC50 as weaker potency in that assay. What is called CC50 is the concentration that lowers cell viability or growth by half. The term inhibition denotes the share of the control response that was lost under treatment. Read a low inhibition as little suppression. Consider `CC(=O)[O-].CCCCCCCCCCn1cc(CO)[n+](C)n1`, for which the half-inhibitory concentration (IC50) with Leishmania amazonensis [1] was 15.6 µM; in the data set with Leishmania amazonensis [2], 0.9 µM. Moreover, the CC50 at 72 h in data set [3] is 116 µM. The “Ratio CC50/IC50” value in data set [4] is 128.8; in data set [5] it was 115.9. The compound further had an inhibition at 0.9 µM with Leishmania amazonensis [6] of 61.9%. Moreover, the hemolysis at up to 150 µM in [7] is below 5%. Also, the Activity in the data set with Leishmania amazonensis [8] was determined as 75.5%; with Leishmania amazonensis [9], 38.4%; with Leishmania amazonensis [10], 16.88%; in the data set with Leishmania amazonensis [11] it was 3.97%; with Leishmania amazonensis [12] it was 1.58%; in the data set with Leishmania amazonensis [13], 30.6%. Also, the Activity with Leishmania amazonensis [14] is recorded as 0.82%; in the data set on Leishmania amazonensis [15] it was 0.16%.

The record behind these values is ChEMBL document CHEMBL4033653, “Effect of 1,2,3-triazole salts, non-classical bioisosteres of miltefosine, on Leishmania amazonensis” (Bioorg Med Chem, 2017).
